Compound activity as filed in PubChem.
Most compounds without a hit are left out; they make up all but 3.8% or so of the library.
Kir21 inh: inhibitors of mouse Kir2.1 inward-rectifier potassium channel; HEK293-Kir2.1, FluxOR thallium flux fluorescence; active compounds read low; AID 1672, 2009; B-score at 10 µM; Inward rectifier potassium channel 2 (Mus musculus), P35561; hit rate 0.85% among 310,000;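 active = fluorescence ratio B-score at or below minus 3 SD of library scores, with starting-brightness B-score within 2 SD, cut at about -4.2 in these data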;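 note: channel flux triggered by added potassium and thallium sulfate stimulus; B-score of peak minus minimum fluorescence over baseline after thallium stimulus; more negative B-score means stronger Kir2.1 block with less thallium influx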
KCNK3 inh: human KCNK3 channel inhibitors, primary screen, CHO cells, FluxOR thallium flux, B-score | Potassium channel subfamily K member 3 (Homo sapiens), O14649 | FluxOR fluorescence; active compounds read low | B-score at 10 µM | hit rate 0.84% among 340,000;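 active = B-score under library mean minus 4 SD, starting fluorescence ratio at most library mean plus 5 SD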;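 note: more negative B-score means stronger inhibition of thallium flux through KCNK3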
KCNQ1 inh: inhibitors of human KCNQ1 channel, primary screen, cell-based, thallium flux, high-throughput; Potassium voltage-gated channel subfamily KQT member 1 (Homo sapiens), P51787; CHO-K1 KCNQ1, FluxOR thallium flux fluorescence; active compounds read high; B-score at 10 µM; hit rate 1.3% among 310,000;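 active = compounds whose thallium flux B-score, printed positive for inhibition, exceeds three library SD while starting fluorescence stays within three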;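 note: channel opened by potassium depolarization with thallium stimulus after 20 min compound exposure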
KCNQ1 pot: potentiators or activators of KCNQ1 channel, primary screen, cell-based, thallium flux, high-throughput; Potassium voltage-gated channel subfamily KQT member 1 (Homo sapiens), P51787; B-score at 10 µM; hit rate 0.35% among 310,000; CHO-K1 KCNQ1, thallium flux FluxOR fluorescence; active compounds read high;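 active = fluorescence ratio B-score, a plate-corrected score, at least three library SD, with initial intensity B-score within 5 SD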
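Medium – assay buffer, equal DMSO in all wells · Material – CHO-K1 cell line with stable KCNQ1 potassium channel expression · Signal – kinetic FluxOR thallium fluorescence, 10-s 1-Hz baseline, 110-s post-stimulus read · Compound – single concentration per compound, DMSO matched to controls · Schedule – 37 °C overnight plating, 90-min dark dye load, 20-min compound pretreatment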
KCNK9 inh: KCNK9 potassium channel inhibitors, primary screen, HEK293 cells, thallium flux; Potassium channel subfamily K member 9 (Homo sapiens), Q9NPC2; FluxOR thallium flux fluorescence; active compounds read low; B-score at 10 µM; hit rate 1.2% among 310,000; AID 488922, 2010;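 active = ratio B-score over 3 SD below the library mean, with starting fluorescence within 5 SD of its mean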;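 note: negative B-score means less thallium flux so channel inhibition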
Target sequence (Q9NPC2 whole entry, looked up): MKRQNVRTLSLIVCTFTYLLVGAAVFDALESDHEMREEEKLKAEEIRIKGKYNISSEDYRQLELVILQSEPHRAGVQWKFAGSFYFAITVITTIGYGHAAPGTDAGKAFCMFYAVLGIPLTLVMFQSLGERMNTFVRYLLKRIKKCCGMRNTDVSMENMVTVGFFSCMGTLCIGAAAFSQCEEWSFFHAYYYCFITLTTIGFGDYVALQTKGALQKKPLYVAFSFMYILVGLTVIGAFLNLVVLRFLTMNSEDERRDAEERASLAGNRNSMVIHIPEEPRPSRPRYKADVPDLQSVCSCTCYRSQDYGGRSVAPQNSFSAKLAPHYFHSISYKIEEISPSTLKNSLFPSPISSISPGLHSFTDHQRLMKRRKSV
hERG protect: hERG rescue from dofetilide block, primary screen, cell-based, CHO-hERG, FluxOR thallium flux, dofetilide IC70; Voltage-gated inwardly rectifying potassium channel KCNH2 (Homo sapiens), Q12809; dofetilide IC70 present; activation (rescue from dofetilide block), less the hit threshold, % at 10 µM; hit rate 0.51% among 310,000; AID 1511, 2009;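 active = activation above the mean of controls blocked by dofetilide plus 5 SD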;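 note: thallium influx through hERG after potassium depolarization seen as dye fluorescence rise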
* hit, by the source's call; i = inactive; . = no result given.

SMILES	Kir21 inh	KCNK3 inh	KCNQ1 inh	KCNQ1 pot	KCNK9 inh	hERG protect
CCOC(=O)c1c(NC(=O)COC(=O)CCOc2cc(C)ccc2C)sc(C(=O)N(C)C)c1C	.	i	.	.	.	.
CCN(CC)c1ncnc2scc(C3COc4ccccc4O3)c12 (centres undefined)	-1.75	i	i	i	-7.62*	-9.6
Cc1ccc(C(=O)NNC(=O)CCCCC(=O)NNC(=O)c2ccc(C)cc2)cc1	1.42	i	i	9*	i	-1.0
OC(CNCc1ccccc1F)(c1ccc(F)cc1)c1ccc(F)cc1	-1.33	i	i	i	-7.03*	-9.1
CC(OC(=O)Cc1c[nH]c2ccccc12)C(=O)Nc1ccccc1F (centres undefined)	-5.67*	i	i	i	i	-7.3
CCOC(=O)c1c(C)oc2c(F)c(F)c(F)c(F)c2c1=O	1.93	i	7*	i	i	-23.0
COc1ccc(C(=O)NCC(=O)OCCOc2ccc(Cl)cc2)cc1OC	.	i	.	.	.	.
CC(C)(C)n1nnnc1C(c1ccncc1)N1CCN(c2ccc(O)cc2)CC1 (centres undefined)	1.09	i	i	i	i	-6.6
CCOc1cc(/C=C2/C(=O)ON=C2C)cc(Br)c1O	-1.88	i	9*	i	i	-13.1
Cc1ccc(Cl)c(OC(=O)Cn2cnc3c2c(=O)n(C)c(=O)n3C)c1	-0.46	i	i	i	i	-6.9
O=C(/C=C/c1ccccc1F)c1cccc([N+](=O)[O-])c1	-5.48*	i	i	i	i	-14.2
Cc1c(Cl)cccc1NC(=O)CSc1ncnc2c1cnn2CCc1ccccc1	-0.44	i	i	i	i	-9.3
CC1(C(=O)O)CCC(C(=O)NC2CCCCC2)C1(C)C (centres undefined)	0.01	i	i	i	-7.58*	1.4
CCOc1ccc(CCNC(=O)CSc2n[nH]c(N)n2)cc1OCC	0.16	i	i	i	i	-7.1
COc1ccc(F)cc1C(=O)C1CCCN(C(=O)C2=C(C)OCCO2)C1 (centres undefined)	1.15	i	i	i	i	-3.9
CC1(C)Cc2c(sc3[nH]c(=S)n(Cc4ccccc4)c(=O)c23)CO1	0.03	i	i	34*	i	4.7*
COc1ccc2oc(C)c(C(=O)c3ccccc3)c2c1	-3.04	i	i	i	i	-6.0
O=C1[C@H]2[C@@H](c3ccc(F)cc3)N3C(=O)N(c4cccc(Cl)c4)C(=O)[C@@]3(Cc3ccccc3)[C@H]2C(=O)N1C1CCCCC1	-0.64	i	7*	i	i	-2.7
Cc1ccc(NC(=O)c2cccc3cccnc23)cc1	0.17	i	i	i	-7.56*	-7.6
O=C(Nc1ccccc1)Nc1cccc2ccccc12	-0.06	i	i	i	i	-7.4
Cc1cc(N2CCN(c3ccccc3)CC2)nc(-c2ccccc2)n1	-1.55	i	i	i	-7.6*	-1.9
CCOc1ccc(NC(=O)c2cc3ccccc3cc2OC)cc1	1.94	i	i	i	i	-7.9
COc1ccc(CN(C)C(=O)c2cccc(Oc3ccccc3)c2)c(OC)c1OC	-4.87*	i	i	i	i	-11.3
N#C/C(=C(/O)c1ccc2c(c1)OCO2)c1nc2cc(C(F)(F)F)ccc2s1	-2.16	i	11*	i	i	-7.6
CN1CCCC(OC(=O)c2cccc(Cl)c2)C1 (centres undefined)	0.49	i	i	i	i	-11.1
O=C1CC(Cc2ccccc2)C(=O)N1CCc1ccc2c(c1)OCO2 (centres undefined)	-0.08	i	i	i	i	-4.7
